In ChEMBL document CHEMBL1687714, “Genetic analysis of fenhexamid-resistant field isolates of the phytopathogenic fungus Botrytis cinerea” (Antimicrob Agents Chemother, 2008):
In brackets after ≈: the same amount, converted by molar mass. Activity calls are given as the source filed them. No cut-off for these calls is given here.

Experiments:
[1] = system: Botrytis cinerea; test: Antifungal activity against highly fenhexamid-resistant Botrytis cinerea 05-PV Reims assessed as inhibition of germ tube elongation after 24 hrs; assay type: functional, organism-based
[2] = system: Botrytis cinerea; test: Antifungal activity against highly fenhexamid-resistant Botrytis cinerea 520a assessed as inhibition of mycelium growth measured over 5 days; assay type: functional, organism-based; settings: 120 h
[3] = system: Botrytis cinerea; test: Antifungal activity against highly fenhexamid-resistant Botrytis cinerea 520a assessed as inhibition of germ tube elongation after 24 hrs; assay type: functional, organism-based
[4] = system: Botrytis cinerea; test: Antifungal activity against Botrytis cinerea 286 harboring TELerg S336C mutant at 10 ug/ml relative to wild-type; assay type: functional, organism-based
How it was run: (§1)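 In the dominance test, the recipient strains 453b and 286 were transformed with different erg27 alleles. Spores of the transformants were grown on YSS medium containing fenhexamid at different concentrations and 50 µg ml–1 hygromycin B. Parental strains were grown without hygromycin. Growth was scored after 7 days at 21°C.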

[5] = system: Botrytis cinerea; test: Antifungal activity against moderately to slightly fenhexamid-resistant Botrytis cinerea 202 assessed as inhibition of mycelium growth measured over 5 days; assay type: functional, organism-based; settings: Botrytis cinerea, 202, 120 h
[6] = system: Botrytis cinerea; test: Antifungal activity against HydR3 deficient Botrytis cinerea 453 harboring TELerg F412I mutant at 10 ug/ml relative to wild-type; assay type: functional, organism-based; how it was run: as §1
[7] = system: Botrytis cinerea; test: Antifungal activity against moderately to slightly fenhexamid-resistant Botrytis cinerea 05-ABA assessed as inhibition of germ tube elongation after 24 hrs; assay type: functional, organism-based
[8] = system: Botrytis cinerea; test: Antifungal activity against Botrytis cinerea B05.10 harboring TELerg F412I mutant assessed as appearance of mycelium growth up to 20 ug/ml; assay type: functional
How it was run: (§2)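 B05.10 transformants carrying the erg27 allele on the pFTELerg plasmid were grown on rich medium with hygromycin B until conidiation. Spores were spread on YSS (synthetic complete) medium with 50 µg ml–1 hygromycin B and fenhexamid at 1 to 20 µg ml–1. After 7 days at 21°C, spores developing mycelium were scored under the microscope.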

[9] = system: Botrytis cinerea; test: Antifungal activity against highly fenhexamid-resistant Botrytis cinerea 520b assessed as inhibition of germ tube elongation after 24 hrs; assay type: functional, organism-based
[10] = system: Botrytis cinerea; test: Antifungal activity against moderately to slightly fenhexamid-resistant Botrytis cinerea 453b assessed as inhibition of germ tube elongation after 24 hrs; assay type: functional, organism-based
[11] = system: Botrytis cinerea; test: Antifungal activity against HydR3 deficient Botrytis cinerea 453 harboring TELerg N369D mutant at 2 ug/ml relative to wild-type; assay type: functional, organism-based; how it was run: as §1
[12] = system: Botrytis cinerea; test: Antifungal activity against highly fenhexamid-resistant Botrytis cinerea 440b assessed as inhibition of germ tube elongation after 24 hrs; assay type: functional, organism-based
[13] = system: Botrytis cinerea; test: Antifungal activity against fenhexamid-senistive Botrytis cinerea SAS56 assessed as inhibition of mycelium growth measured over 5 days; assay type: functional, organism-based; settings: SAS56, 120 h
[14] = system: Botrytis cinerea; test: Antifungal activity against HydR3 deficient Botrytis cinerea 453 harboring TELerg F412I mutant at 1 ug/ml relative to wild-type; assay type: functional, organism-based; how it was run: as §1
[15] = system: Botrytis cinerea; test: Antifungal activity against highly fenhexamid-resistant Botrytis cinerea 05-AVB assessed as inhibition of mycelium growth measured over 5 days; assay type: functional, organism-based; settings: 120 h
[16] = system: Botrytis cinerea; test: Antifungal activity against highly fenhexamid-resistant Botrytis cinerea 05-190 assessed as inhibition of mycelium growth measured over 5 days; assay type: functional, organism-based; settings: 05-190, 120 h
[17] = system: Botrytis cinerea; test: Antifungal activity against highly fenhexamid-resistant Botrytis cinerea 223a assessed as inhibition of germ tube elongation after 24 hrs; assay type: functional, organism-based
[18] = system: Botrytis cinerea; test: Antifungal activity against highly fenhexamid-resistant Botrytis cinerea 379b assessed as inhibition of germ tube elongation after 24 hrs; assay type: functional, organism-based
[19] = system: Botrytis cinerea; test: Antifungal activity against highly fenhexamid-resistant Botrytis cinerea 440a assessed as inhibition of germ tube elongation after 24 hrs; assay type: functional, organism-based
[20] = system: Botrytis cinerea; test: Antifungal activity against moderately to slightly fenhexamid-resistant Botrytis cinerea 452 assessed as inhibition of germ tube elongation after 24 hrs; assay type: functional, organism-based; settings: Botrytis cinerea, 452, 24 h
[21] = system: Botrytis cinerea; test: Antifungal activity against moderately to slightly fenhexamid-resistant Botrytis cinerea 453a assessed as inhibition of germ tube elongation after 24 hrs; assay type: functional, organism-based
[22] = system: Botrytis cinerea; test: Antifungal activity against HydR3 deficient Botrytis cinerea 453 harboring TELerg F412I mutant at 5 ug/ml relative to wild-type; assay type: functional, organism-based; how it was run: as §1
[23] = system: Botrytis cinerea; test: Antifungal activity against highly fenhexamid-resistant Botrytis cinerea 379a assessed as inhibition of mycelium growth measured over 5 days; assay type: functional, organism-based; settings: 120 h
[24] = system: Botrytis cinerea; test: Antifungal activity against highly fenhexamid-resistant Botrytis cinerea 440a assessed as inhibition of mycelium growth measured over 5 days; assay type: functional, organism-based; settings: 120 h
[25] = system: Botrytis cinerea; test: Antifungal activity against highly fenhexamid-resistant Botrytis cinerea 506b assessed as inhibition of germ tube elongation after 24 hrs; assay type: functional, organism-based
[26] = system: Botrytis cinerea; test: Antifungal activity against highly fenhexamid-resistant Botrytis cinerea 379b assessed as inhibition of mycelium growth measured over 5 days; assay type: functional, organism-based; settings: 120 h
[27] = system: Botrytis cinerea; test: Antifungal activity against highly fenhexamid-resistant Botrytis cinerea 264 assessed as inhibition of germ tube elongation after 24 hrs; assay type: functional, organism-based; settings: Botrytis cinerea, 264, 24 h
[28] = system: Botrytis cinerea; test: Antifungal activity against Botrytis cinerea B05.10 harboring TELerg F412S mutant assessed as appearance of mycelium growth up to 20 ug/ml; assay type: functional; how it was run: as §2
[29] = system: Botrytis cinerea; test: Antifungal activity against fenhexamid-senistive Botrytis cinerea SAS405 assessed as inhibition of germ tube elongation after 24 hrs; assay type: functional, organism-based; settings: SAS405, 24 h
[30] = system: Botrytis cinerea; test: Antifungal activity against moderately to slightly fenhexamid-resistant Botrytis cinerea 453b assessed as inhibition of mycelium growth measured over 5 days; assay type: functional, organism-based; settings: 120 h
[31] = system: Botrytis cinerea; test: Antifungal activity against Botrytis cinerea 223b expressing erg27 HydR3+ alleles assessed as appearance of dense mycelium up to 20 ug/ml; assay type: functional, organism-based
How it was run: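 Spores of parental strains were spread on YSS (synthetic complete) medium containing fenhexamid at several concentrations, without hygromycin B. Growth was scored after 7 days at 21°C.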

[32] = system: Botrytis cinerea; test: Antifungal activity against moderately to slightly fenhexamid-resistant Botrytis cinerea 454 assessed as inhibition of germ tube elongation after 24 hrs; assay type: functional, organism-based; settings: Botrytis cinerea, 454, 24 h
[33] = system: Botrytis cinerea; test: Antifungal activity against highly fenhexamid-resistant Botrytis cinerea 533 assessed as inhibition of germ tube elongation after 24 hrs; assay type: functional, organism-based; settings: Botrytis cinerea, 533, 24 h
[34] = system: Botrytis cinerea; test: Antifungal activity against moderately to slightly fenhexamid-resistant Botrytis cinerea 202 assessed as inhibition of germ tube elongation after 24 hrs; assay type: functional, organism-based; settings: Botrytis cinerea, 202, 24 h
[35] = system: Botrytis cinerea; test: Antifungal activity against HydR3 deficient Botrytis cinerea 453 harboring TELerg N369D mutant at 1 ug/ml relative to wild-type; assay type: functional, organism-based; how it was run: as §1
[36] = system: Botrytis cinerea; test: Antifungal activity against highly fenhexamid-resistant Botrytis cinerea 118 assessed as inhibition of germ tube elongation after 24 hrs; assay type: functional, organism-based; settings: Botrytis cinerea, 118, 24 h
[37] = system: Botrytis cinerea; test: Antifungal activity against moderately to slightly fenhexamid-resistant Botrytis cinerea 05-1.27 assessed as inhibition of germ tube elongation after 24 hrs; assay type: functional, organism-based; settings: 05-1.27, 24 h
[38] = system: Botrytis cinerea; test: Antifungal activity against highly fenhexamid-resistant Botrytis cinerea MK5-2 assessed as inhibition of germ tube elongation after 24 hrs; assay type: functional, organism-based; settings: MK5-2, 24 h
[39] = system: Botrytis cinerea; test: Antifungal activity against highly fenhexamid-resistant Botrytis cinerea 223b assessed as inhibition of germ tube elongation after 24 hrs; assay type: functional, organism-based
[40] = system: Botrytis cinerea; test: Antifungal activity against highly fenhexamid-resistant Botrytis cinerea 05-190 assessed as inhibition of germ tube elongation after 24 hrs; assay type: functional, organism-based; settings: 05-190, 24 h
[41] = system: Botrytis cinerea; test: Antifungal activity against highly fenhexamid-resistant Botrytis cinerea MK3-31 assessed as inhibition of germ tube elongation after 24 hrs; assay type: functional, organism-based; settings: MK3-31, 24 h

CC1(C(=O)Nc2ccc(O)c(Cl)c2Cl)CCCCC1 [FENHEXAMID]
EC50 [1]: > 10 µg/mL | EC50 [2]: 3 µg/mL (≈ 9.93 µM) | EC50 [3]: 10 µg/mL (≈ 33.1 µM) | Activity [4]: inactive | EC50 [5]: < 0.3 µg/mL | Activity [6]: inactive | EC50 [7]: 0.8 µg/mL (≈ 2.65 µM) | Activity [8]: 10% | EC50 [9]: 8 µg/mL (≈ 26.5 µM) | EC50 [10]: 2 µg/mL (≈ 6.62 µM) | Activity [11]: inactive | EC50 [12]: > 10 µg/mL | EC50 [13]: < 0.1 µg/mL | Activity [14]: inactive | EC50 [15]: 5 µg/mL (≈ 16.5 µM) | EC50 [16]: > 10 µg/mL | EC50 [17]: > 10 µg/mL | EC50 [18]: > 10 µg/mL | EC50 [19]: > 10 µg/mL | EC50 [20]: 2.5 µg/mL (≈ 8.27 µM) | EC50 [21]: 3 µg/mL (≈ 9.93 µM) | Activity [22]: inactive | EC50 [23]: > 10 µg/mL | EC50 [24]: > 10 µg/mL | EC50 [25]: > 10 µg/mL | EC50 [26]: > 10 µg/mL | EC50 [27]: > 10 µg/mL | Activity [28]: 10% | EC50 [29]: < 0.1 µg/mL | EC50 [30]: 1.5 µg/mL (≈ 4.96 µM) | Activity [31]: inactive | EC50 [32]: 0.5 µg/mL (≈ 1.65 µM) | EC50 [33]: > 10 µg/mL | EC50 [34]: 2 µg/mL (≈ 6.62 µM) | Activity [35]: inactive | EC50 [36]: > 10 µg/mL | EC50 [37]: 2.5 µg/mL (≈ 8.27 µM) | EC50 [38]: > 5 µg/mL | EC50 [39]: > 10 µg/mL | EC50 [40]: > 10 µg/mL | EC50 [41]: > 5 µg/mL
